Data published in ChEMBL document CHEMBL4052589, “Discovery of Imidazo[1,2-a]pyridine Ethers and Squaramides as Selective and Potent Inhibitors of Mycobacterial Adenosine Triphosphate (ATP) Synthesis” (J Med Chem, 2017).

Assays:
Type in all cases: functional
[1] = test system: Mycobacterium tuberculosis; assay: Antimycobacterial activity against Mycobacterium tuberculosis H37Rv harboring ATP synthase subunit-c D28N mutant supplemented with 4 fold MIC of 3-(4-Morpholinophenyl)-4-((pyridin-2-ylmethyl)amino)cyclobut-3-ene-1,2-dione
How it was run: (§1)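 Spontaneous resistant mutants were selected by plating M. tuberculosis on 7H10 agar containing the squaramide at 4- or 8-fold its MIC. MIC was then determined for the mutants, with MIC taken as the concentration giving 80% growth inhibition.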

[2] = test system: Mycobacterium tuberculosis; assay: Antimycobacterial activity against Mycobacterium tuberculosis H37Rv harboring ATP synthase subunit a K179N mutant supplemented with 8 fold MIC of 3-(4-Morpholinophenyl)-4-((pyridin-2-ylmethyl)amino)cyclobut-3-ene-1,2-dione; how it was run: as §1
[3] = test system: Mycobacterium tuberculosis; assay: Antimycobacterial activity against Mycobacterium tuberculosis H37Rv harboring ATP synthase subunit-a K179N mutant supplemented with 4 fold MIC of 3-(4-Morpholinophenyl)-4-((pyridin-2-ylmethyl)amino)cyclobut-3-ene-1,2-dione; how it was run: as §1
[4] = test system: Mycobacterium tuberculosis; assay: Selectivity ratio of MIC for Mycobacterium tuberculosis H37Rv harboring ATP synthase subunit a K179N mutant supplemented with 8 fold MIC of 3-(4-Morpholinophenyl)-4-((pyridin-2-ylmethyl)amino)cyclobut-3-ene-1,2-dione to MIC for Mycobacterium tuberculosis H37Rv
[5] = test system: Mycobacterium tuberculosis; assay: Antimycobacterial activity against Mycobacterium tuberculosis H37Rv harboring ATP synthase subunit-c D28N mutant supplemented with 8 fold MIC of 3-(4-Morpholinophenyl)-4-((pyridin-2-ylmethyl)amino)cyclobut-3-ene-1,2-dione; how it was run: as §1
[6] = test system: Mycobacterium tuberculosis; assay: Selectivity ratio of MIC for Mycobacterium tuberculosis H37Rv harboring ATP synthase subunit-c D28N mutant supplemented with 4 fold MIC of 3-(4-Morpholinophenyl)-4-((pyridin-2-ylmethyl)amino)cyclobut-3-ene-1,2-dione to MIC for Mycobacterium tuberculosis H37Rv
[7] = test system: Mycobacterium tuberculosis; assay: Selectivity ratio of MIC for Mycobacterium tuberculosis H37Rv harboring ATP synthase subunit-c D28N mutant supplemented with 8 fold MIC of 3-(4-Morpholinophenyl)-4-((pyridin-2-ylmethyl)amino)cyclobut-3-ene-1,2-dione to MIC for Mycobacterium tuberculosis H37Rv
[8] = test system: Mycobacterium tuberculosis; assay: Selectivity ratio of MIC for Mycobacterium tuberculosis H37Rv harboring ATP synthase subunit-a K179N mutant supplemented with 4 fold MIC of 3-(4-Morpholinophenyl)-4-((pyridin-2-ylmethyl)amino)cyclobut-3-ene-1,2-dione to MIC for Mycobacterium tuberculosis H37Rv

Row | SMILES | MIC=>80 [1] | MIC=>80 [2] | MIC=>80 [3] | Selectivity ratio [4] | MIC=>80 [5] | Selectivity ratio [6] | Selectivity ratio [7] | Selectivity ratio [8]
1 | O=c1c(NCc2cnccn2)c(-c2ccc(N3CCOCC3)cc2)c1=O | >100 µM | >100 µM | >100 µM | >8 | >100 µM | >8 | >8 | >8
2 | O=c1c(NCc2ccccn2)c(-c2ccc(C(F)(F)F)cc2)c1=O | >100 µM | >=100 uM | >100 µM | >8 | 100 µM | >8 | >8 | >8
3 | NNC(=O)c1ccncc1 [ISONIAZID] | 0.02 µM | 0.02 to 0.03 µM | 0.03 µM | <=4 | 0.03 µM | <=4 | <=4 | <=4
4 | CO[C@H]1/C=C/O[C@@]2(C)Oc3c(C)c(O)c4c(O)c(c(/C=N/N5CCN(C)CC5)c(O)c4c3C2=O)NC(=O)/C(C)=C\C=C\[C@H](C)[C@H](O)[C@@H](C)[C@@H](O)[C@@H](C)[C@H](OC(C)=O)[C@@H]1C [RIFAMPIN] | 0.008 µM | 0.004 to 0.008 µM | 0.008 µM | <=4 | 0.016 µM | <=4 | <=4 | <=4
5 | O=c1c(NCc2ccccn2)c(-c2ccc(N3CCOCC3)cc2)c1=O | >100 µM | >100 µM | >100 µM | >8 | 100 µM | >8 | >8 | >8
